In one series the test system is Hepatitis C virus. The series can be described thus: Antiviral activity against HCV genotype1 infected in human Huh7 cells assessed as reduction of viral replication by steady-Glo luciferase assay. The class given is functional, organism-based, Hepacivirus hominis. The settings on record: genotype 1, Huh-7. The gist of the method: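 Huh-5-2 cells (Huh-7 with subgenomic genotype 1 replicon, luc-ubi-neo) seeded 5 × 10³/well in complete DMEM with 500 µg/mL G418; after 24 h at 37 °C, 5% CO₂, medium refreshed with G418 and compounds added from DMSO stock. Four days at 37 °C, then luciferase read by Steady-Glo. EC50 is the concentration halving replication; three repeats, mean ± SD.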

Series [1] in a line: Cytotoxicity against human Huh7 cells after 3 days by WST-1 assay. The class given is cell-based, Huh-7. The gist of the method:
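Huh-5-2 cells seeded 5 × 10³/well in complete DMEM with G418. Serial compound dilutions in complete DMEM without G418 added 24 h after seeding. Cells proliferated three days at 37 °C, then cell number determined by WST-1 assay.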
(In general: Tetrazolium dyes change colour on reduction, which living cells bring about.)

Series [2] is described as follows: Selectivity index, ratio of CC50 for human Huh7 cells to EC50 for HCV genotype1. Further details: species or system Huh-7.

With `[N-]=[N+]=NC[C@@]1(O)[C@@H](CO)O[C@@H](n2ccc(N)nc2=O)[C@@H]1O`, in the series with Hepatitis C virus, the EC50 (as a rule, the concentration at which the effect is half-maximal) is above 100 µM. Also, in series [1], the cytotoxic concentration (CC50) (usually the concentration giving 50% cytotoxicity) at 72 h is above 100 µM.

As for `Nc1ccn([C@@H]2O[C@H](CO)[C@](O)(CF)[C@H]2O)c(=O)n1`, the CC50 at 72 h in series [1] was above 100 µM.

Consider `Nc1ncnc2c1ncn2[C@@H]1O[C@H](CO)[C@](O)(CF)[C@H]1O`, for which the “Ratio CC50/EC50” value in series [2] amounted to 1.2. Further, the concentration giving a half-maximal response (EC50) in the series with Hepatitis C virus came to 15.3 µM. In addition, half-maximal cytotoxicity in series [1] (CC50 at 72 h) was put at 18.9 µM.

Turning to `CNc1ncnc2c1ncn2[C@@H]1O[C@H](CO)[C@](O)(CN=[N+]=[N-])[C@H]1O`, the EC50 in the series on Hepatitis C virus was above 100 µM. Moreover, the CC50 at 72 h in series [1] is above 100 µM.

With `C[C@@]1(O)[C@H](O)[C@@H](CO)O[C@H]1n1cnc2c(N)ncnc21`, the EC50 with Hepatitis C virus worked out at 0.3 µM.

On to `CNc1ncnc2c1ncn2[C@@H]1O[C@H](CO)[C@](O)(CO)[C@H]1O`, for which the “Ratio CC50/EC50” value in series [2] was found to be 1.6. In addition, in the series on Hepatitis C virus, the EC50 was found to be 37.8 µM. Moreover, half-maximal cytotoxicity in series [1] (CC50 at 72 h) was put at 58.8 µM.

Turning to `[N-]=[N+]=NC[C@@]1(O)[C@@H](CO)O[C@@H](n2cnc3c(O)ncnc32)[C@@H]1O`, the EC50 with Hepatitis C virus was above 100 µM. The CC50 at 72 h in series [1] was above 100 µM.

Regarding `Nc1ncnc2c1ncn2[C@@H]1O[C@H](CO)[C@](O)(CO)[C@H]1O`, in series [2], the “Ratio CC50/EC50” value worked out at 2. Also, the EC50 with Hepatitis C virus is 18.6 µM. In series [1], this compound returned a half-maximal cytotoxic concentration (CC50) at 72 h of 37.3 µM.

`CNc1ncnc2c1ncn2[C@@H]1O[C@H](CO)[C@](O)(CF)[C@H]1O` registered a CC50 at 72 h in series [1] above 100 µM.

Take `[N-]=[N+]=NC[C@@]1(O)[C@@H](CO)O[C@@H](n2cnc3c(N)ncnc32)[C@@H]1O`: the “Ratio CC50/EC50” value in series [2] came to 1. Also, the EC50 with Hepatitis C virus came out at 11.8 µM. For the same compound, the CC50 at 72 h in series [1] came to 12.3 µM.

The values are drawn from ChEMBL document CHEMBL1177641, “Synthesis and anti-hepatitis C virus (HCV) activity of 3'-C-substituted-methyl pyrimidine and purine nucleosides” (Bioorg Med Chem, 2010).
